An excerpt weighted towards active compounds, which were near 12% of everything screened.
Wee1 stabilizer – inhibitors of human Wee1 degradation | P30291 | HeLa Luc-Wee1K328M stability, luciferase luminescence; 100% = proteasome inhibitor MG132 effect | reporter increase, % at 5 µM | 220,000 compounds, 1.2% hits;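 active = activation above the mean of all tested compounds plus 3 SD, set per screening run, cut at about 8.8% in these data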;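 also: cells exposed to compound for 20 h before luminescence read; 0% = DMSO alone and 100% = MG132 at 30 µM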
PKD1 inh – inhibitors of human PKD1 kinase; PKD1 kinase fluorescence polarization assay; inhibition, % (concentration not given with the values); 200,000 compounds, 0.056% hits
Target sequence (Q15139 whole entry, looked up): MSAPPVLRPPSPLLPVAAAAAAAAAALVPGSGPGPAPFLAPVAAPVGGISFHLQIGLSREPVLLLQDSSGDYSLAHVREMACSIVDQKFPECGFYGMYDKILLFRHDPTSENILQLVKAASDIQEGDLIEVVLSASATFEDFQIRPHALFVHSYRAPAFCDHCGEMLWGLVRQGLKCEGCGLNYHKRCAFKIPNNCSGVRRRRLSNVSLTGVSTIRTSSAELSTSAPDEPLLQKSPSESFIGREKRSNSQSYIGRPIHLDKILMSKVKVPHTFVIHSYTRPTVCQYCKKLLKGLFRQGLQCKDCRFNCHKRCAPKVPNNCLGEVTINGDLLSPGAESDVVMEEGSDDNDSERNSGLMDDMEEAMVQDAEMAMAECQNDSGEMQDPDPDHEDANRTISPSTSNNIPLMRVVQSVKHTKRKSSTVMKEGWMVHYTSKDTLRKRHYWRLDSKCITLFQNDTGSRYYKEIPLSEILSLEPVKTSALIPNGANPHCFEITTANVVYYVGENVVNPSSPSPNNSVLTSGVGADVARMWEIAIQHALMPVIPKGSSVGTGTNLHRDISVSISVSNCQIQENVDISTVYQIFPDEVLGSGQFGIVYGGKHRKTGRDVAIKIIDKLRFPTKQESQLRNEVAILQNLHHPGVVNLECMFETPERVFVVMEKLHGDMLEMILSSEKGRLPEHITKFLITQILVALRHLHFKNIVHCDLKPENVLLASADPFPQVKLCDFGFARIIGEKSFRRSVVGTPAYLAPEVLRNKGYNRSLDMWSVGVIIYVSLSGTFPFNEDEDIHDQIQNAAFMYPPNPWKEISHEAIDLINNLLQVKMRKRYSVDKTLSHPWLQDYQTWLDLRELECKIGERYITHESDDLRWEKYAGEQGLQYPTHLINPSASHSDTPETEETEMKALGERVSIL
Arbovirus anti – arbovirus infection inhibition; arbovirus infection cell-based antiviral screen; inhibition, % at 10 µM; 200,000 compounds, 0.37% hits; in the data active = inhibition above about 30%
Rad51 HR inh – blocks human Rad51 in homologous recombination; hRad51 DNA strand exchange, fluorescence dequenching; inhibition, % at 10 µM; 200,000 compounds, 0.085% hits;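 active = inhibition above 40% at the single screening dose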;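 also: 0% = DMSO control wells and 100% = blanks with heterologous ssDNA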
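Assay system: Human Rad51 nucleoprotein filaments preassembled on unlabelled ssDNA | Reagent: Donor/quencher-labelled 47-bp dsDNA substrate | Doses: One concentration, 10 µM final | Times: 37 °C 15-min filament assembly, 30-min compound preincubation, 15-min exchange | Technique: Fluorescein emission 520 nm, excitation 485 nm | Benchmarks: Plate control and blank wells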
L major viab – reduces viability of Leishmania major promastigotes | inhibition, % at 10 µM | resazurin fluorescence viability | 200,000 compounds, 9% hits | AID 1063;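 also: promastigotes grown with compound for 44 hours at 28 °C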
CHOP inh – inhibitors of CHOP induction in ER stress response. inhibition, % at 10 µM. 220,000 compounds, 3.8% hits. CHO-K1 CHOP-promoter luciferase, tunicamycin-induced, 15-18 h;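 active = compounds that reduced the stress-induced luciferase reporter signal by more than about 70% of percent inhibition, limit read from the data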;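 also: 0% = tunicamycin plus vehicle and 100% = wells without tunicamycin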
Wee1 degr conf – confirmation of human Wee1 degradation inhibitors; AID 1410; shares compounds with Wee1 stabilizer; HeLa Luc-Wee1K328M degradation, luminescence; vehicle 0%, proteasome-blocked wells 100%; activation, % at 5 µM; 1,100 compounds, 4% hits; in the data active = activation above about 8.9%
Numbers without * were called inactive. Rule as the data show it, unless noted: active = inhibition above about 50%; inactive = the rest.

How did CCC(=O)N1CC2(c3ccccc3)CN(C(=O)CC)CC(c3ccccc3)(C1)C2=O do in these assays?
Wee1 stabilizer: 12*; PKD1 inh: -5; Arbovirus anti: -3; Rad51 HR inh: 5; L major viab: 4; CHOP inh: -16; Wee1 degr conf: 0

What do the screens show for `COc1ccc(CN=CC2=C(O)CNC2=O)cc1`?
Wee1 stabilizer: -3; PKD1 inh: -8; Arbovirus anti: -3; Rad51 HR inh: 0; L major viab: -1; CHOP inh: -1

How did CCOc1ccc2nc(COC(=O)c3ccncc3)c(C(=O)c3ccccc3)[n+]([O-])c2c1 do in these assays?
Wee1 stabilizer: -1; Rad51 HR inh: -11; CHOP inh: -1

What do the screens show for `CCN1CCN(c2nc(Nc3ccc(OC)cc3)nc(N)c2[N+](=O)[O-])CC1`?
Wee1 stabilizer: 12*; Rad51 HR inh: 5; CHOP inh: 2; Wee1 degr conf: 1

Results for O=C(N/N=C/c1c(-c2ccccc2)[nH]c2ccccc12)c1cccnc1 ?
Wee1 stabilizer: 3; PKD1 inh: 6; Arbovirus anti: -11; L major viab: 32; CHOP inh: 25

How did c1ccc(CCN(Cc2ccccc2)Cc2nc(C3CC3)no2)cc1 do in these assays?
Wee1 stabilizer: -5; PKD1 inh: 0; Arbovirus anti: 0; Rad51 HR inh: 4; L major viab: 17; CHOP inh: 20

What do the screens show for `COc1ccc(CNC(=O)c2cc3c(=O)n4ccccc4nc3n(Cc3ccco3)c2=N)cc1`?
Wee1 stabilizer: -1; PKD1 inh: -3; L major viab: 45

How did Clc1ccc(Nc2nc(C3CC3)cs2)cc1 do in these assays?
Wee1 stabilizer: 12*; PKD1 inh: -9; Arbovirus anti: -1; L major viab: -4; CHOP inh: 98*; Wee1 degr conf: 4

How did O=C(Nc1nc2c(s1)CCCC2)c1ccc2ncsc2c1 do in these assays?
Wee1 stabilizer: 20*; PKD1 inh: 1; Arbovirus anti: 23; L major viab: 28; CHOP inh: -26; Wee1 degr conf: 1

What do the screens show for `CC1CCc2c(cnc3ncnn23)C1` (stereo unspecified)?
Wee1 stabilizer: -2; Rad51 HR inh: -31; CHOP inh: -2

How did Cc1ccc2cc(CN(CC3CCCO3)C(=O)C(C)C)c(=O)[nH]c2c1 (stereo unspecified) do in these assays?
Wee1 stabilizer: -1; PKD1 inh: -5; Arbovirus anti: 3; Rad51 HR inh: 3; L major viab: -3; CHOP inh: -20

Results for COc1ccc2nc(Nc3nc(C)c(C(C)=O)s3)sc2c1 ?
Wee1 stabilizer: 12*; PKD1 inh: -7; Arbovirus anti: -31; Rad51 HR inh: -6; L major viab: 7; CHOP inh: -54; Wee1 degr conf: 5

How did Cc1ccc2nc(-c3ccc(NC(=S)NC4CC(C)(C)NC(C)(C)C4)cc3)sc2c1 do in these assays?
Wee1 stabilizer: 20*; PKD1 inh: -5; Arbovirus anti: -32; Rad51 HR inh: 20; L major viab: 98*; CHOP inh: 59; Wee1 degr conf: 3

What do the screens show for `CCc1ccc(C2=NN(C(C)=O)C(c3ccco3)C2)cc1` (stereo unspecified)?
Wee1 stabilizer: 8; PKD1 inh: -11; Arbovirus anti: -3; Rad51 HR inh: 15; L major viab: 4; CHOP inh: 22

How did COC(=O)Cn1c(=O)c(C)nc2ccccc21 do in these assays?
Wee1 stabilizer: 13*; PKD1 inh: -5; Arbovirus anti: 6; Rad51 HR inh: 8; L major viab: -7; CHOP inh: -14; Wee1 degr conf: -4

How did COc1ccccc1-c1nnc(-c2ccc(N3CCOCC3)cc2)o1 do in these assays?
Wee1 stabilizer: 15*; PKD1 inh: -7; Arbovirus anti: 2; Rad51 HR inh: 3; L major viab: 30; CHOP inh: 2; Wee1 degr conf: -1

What do the screens show for `CCn1cc(CN2CCc3c([nH]c4ccccc34)C2c2cccc(OC)c2OC)c(C)n1` (stereo unspecified)?
Wee1 stabilizer: -2; PKD1 inh: -3; Arbovirus anti: -2; Rad51 HR inh: 2; L major viab: 27; CHOP inh: -2

How did O=C(O)CCCn1cc(NC(=O)c2cccc(F)c2)cn1 do in these assays?
Wee1 stabilizer: 13*; PKD1 inh: 2; Arbovirus anti: 1; Rad51 HR inh: -102; L major viab: 5; CHOP inh: -7; Wee1 degr conf: 0

Results for COc1ccc(-c2nnc(SCC(=O)N/N=C/c3ccccc3C(=O)O)n2-c2ccc(Cl)cc2)cc1 ?
Wee1 stabilizer: 12*; Rad51 HR inh: -22; CHOP inh: -8; Wee1 degr conf: 1

Results for Cc1cccc(-c2noc(CCC(=O)NCc3ccco3)n2)c1 ?
Wee1 stabilizer: 5; PKD1 inh: -9; Arbovirus anti: -1; Rad51 HR inh: -6; L major viab: -6; CHOP inh: 45

Results for Cc1ccccc1N=C1c2ccccc2C(=O)C1[N+](=O)[O-] (stereo unspecified) ?
Wee1 stabilizer: -2; PKD1 inh: 1; Arbovirus anti: -4; Rad51 HR inh: -166; L major viab: -4; CHOP inh: -42

How did NNC(=O)CN1C(c2ccccc2Br)=Nc2ccc(Br)cc2C1c1ccccc1 (stereo unspecified) do in these assays?
Wee1 stabilizer: 11*; PKD1 inh: -9; Arbovirus anti: -9; L major viab: 2; CHOP inh: -2; Wee1 degr conf: -1

Results for CCNc1nc(CN2CCOCC2)nc2sc3c(c12)CCC3 ?
Wee1 stabilizer: 0; PKD1 inh: 0; Arbovirus anti: 5; Rad51 HR inh: -3; L major viab: 9; CHOP inh: 50

What do the screens show for `Cc1ccc2cc3c(N)c(C(=O)Nc4c(C)[nH]c(=O)[nH]c4=O)sc3nc2c1`?
Wee1 stabilizer: 12*; PKD1 inh: -6; Arbovirus anti: -1; Rad51 HR inh: -25; L major viab: -4; CHOP inh: 4; Wee1 degr conf: -2

Results for O=C1C[C@H]2[C@H](CO)[C@@H](OC(=O)c3ccc(-c4ccccc4)cc3)C[C@H]2O1 ?
Wee1 stabilizer: -4; Rad51 HR inh: -17; CHOP inh: -24

Results for CCCCCOC(=O)NC1CCS(=O)(=O)C1 (stereo unspecified) ?
Wee1 stabilizer: 0; PKD1 inh: 10; Arbovirus anti: 4; Rad51 HR inh: -15; L major viab: -3; CHOP inh: 3

Results for CCOC(=O)c1c(-c2ccccc2)csc1NC(=O)CSc1nnc(C)s1 ?
Wee1 stabilizer: 12*; PKD1 inh: -12; Arbovirus anti: -2; Rad51 HR inh: 25; L major viab: 7; CHOP inh: 46; Wee1 degr conf: -1

How did O=C(O)c1ccc(CSc2nnc(COc3ccccc3)o2)cc1 do in these assays?
Wee1 stabilizer: 14*; PKD1 inh: 7; Arbovirus anti: 13; Rad51 HR inh: 3; L major viab: -5; CHOP inh: 15; Wee1 degr conf: 4

Assay outcomes as filed in PubChem BioAssay.
